Results: ChEMBL document CHEMBL2040794, “Synthesis and structure-activity analysis of new phosphonium salts with potent activity against African trypanosomes” (J Med Chem, 2012)

How the values were obtained:
[1] = Selectivity index, ratio of EC50 for human HEK cells to EC50 for wild type Trypanosoma brucei brucei Lister 427; type: toxicity, cell-based, HEK293; conditions: for selectivity ratio: HEK cells, read-out: Ratio EC50; for Ratio EC50: hek293
Procedure, shortened: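 Ratio of EC₅₀ in HEK cells to EC₅₀ in wild-type T. b. brucei s427, both from resazurin assays.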

[2] = test system: Trypanosoma brucei brucei; assay: Antitrypanosomal activity against diminazene-, pentamidine-, and melaminophenyl arsenical-resistant HAPT1-deficient Trypanosoma brucei brucei B48 after 3 days by alamar blue assay; type: functional, organism-based
Procedure, shortened: (§1)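 Bloodstream-form T. b. brucei (wild-type s427; TbAT1-KO, made from s427 by TbAT1 deletion; B48, selected from TbAT1-KO in vitro on pentamidine, lacking functional HAPT1). Cells were exposed to compound for 48 h, then resazurin (Alamar blue) was added for a further 24 h. A single fluorescence reading gave EC50.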

[3] = Cytotoxicity against human HEK cells after 3 days by alamar blue assay; type: cell-based, HEK293
Procedure, shortened: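 Human embryonic kidney cells tested by resazurin (Alamar blue) assay: 48 h with compound, then 24 h more after dye addition, single reading; EC₅₀ derived.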

[4] = test system: Trypanosoma brucei brucei; assay: Resistance factor, ratio of EC50 for diminazene aceturate-resistant TbAT1 gene-deficient Trypanosoma brucei brucei AT1-KO to EC50 for wild type Trypanosoma brucei brucei Lister 427; type: functional
Procedure, shortened: (§2)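 Resistance factor is the EC50 in the resistant line (TbAT1-KO or B48) divided by the EC50 in wild-type s427. […] Resistant and wild-type EC50s were compared by Student t-test.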

[5] = test system: Trypanosoma brucei brucei; assay: Antitrypanosomal activity against wild type Trypanosoma brucei brucei Lister 427 after 3 days by alamar blue assay; type: functional, organism-based; procedure, shortened: as §1
[6] = test system: Trypanosoma brucei brucei; assay: Antitrypanosomal activity against diminazene aceturate-resistant TbAT1 gene-deficient Trypanosoma brucei brucei AT1-KO after 3 days by alamar blue assay; type: functional, organism-based; procedure, shortened: as §1
[7] = Selectivity index, ratio of EC50 for rat L6 cells to EC50 for Trypanosoma brucei rhodesiense STIB900; type: toxicity, cell-based; conditions: for selectivity ratio: L6 cells, read-out: Ratio EC50; for Ratio EC50: l6
Procedure, shortened: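 Ratio of EC₅₀ in L6 cells to EC₅₀ against T. b. rhodesiense STIB900, both from Alamar blue assays.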

L6 = assay: Cytotoxicity against rat L6 cells after 72 hrs by alamar blue assay; type: cell-based
[8] = test system: Trypanosoma brucei rhodesiense; assay: Antitrypanosomal activity against Trypanosoma brucei rhodesiense STIB900 infected in rat L6 cells after 72 hrs by alamar blue assay; type: functional, organism-based
[9] = test system: Trypanosoma brucei brucei; assay: Resistance factor, ratio of EC50 for diminazene-, pentamidine-, and melaminophenyl arsenical-resistant HAPT1-deficient Trypanosoma brucei brucei B48 to EC50 for wild type Trypanosoma brucei brucei Lister 427; type: functional; procedure, shortened: as §2
[10] = Trypanosoma brucei, Lister 427, 72 h
[11] = Trypanosoma brucei, AT1-KO, 72 h
[12] = Trypanosoma brucei, STIB900, 72 h

Row | SMILES | selectivity ratio [1] | EC50 ([2]; Trypanosoma brucei, B48, 72 h) [µM] | EC50 ([3]; Homo sapiens, HEK293, 72 h) [µM] | Ratio EC50 [4] | EC50 [5, 10] [µM] | EC50 [6, 11] [µM] | selectivity ratio [7] | EC50 (L6; Rattus norvegicus, L6, 72 h) [µM] | EC50 [8, 12] [µM] | Ratio EC50 [9] | Ratio EC50 [1] | EC50 [2] [µM] | EC50 ([3]; hek293) [µM] | EC50 [5] [µM] | EC50 [6] [µM] | Ratio EC50 [7] | EC50 (L6; l6) [µM] | EC50 [8] [µM]
1 | O=C(c1ccc(C[P+](c2ccc(F)cc2)(c2ccc(F)cc2)c2ccc(F)cc2)cc1)c1ccc(C[P+](c2ccc(F)cc2)(c2ccc(F)cc2)c2ccc(F)cc2)cc1.[Br-].[Br-] | > 350 | 1.24 | > 300 | 2.5 | 0.85 | 2.1 | 172 | 77.4 | 0.45 | 1.5 | – | – | – | – | – | – | – | –
2 | CCC[P+](Cc1ccc(Cc2ccc(C[P+](CCC)(c3ccccc3)c3ccccc3)cc2)cc1)(c1ccccc1)c1ccccc1.[Br-].[Br-] | > 800 | 0.43 | > 300 | 1.1 | 0.373 | 0.4 | 4.1 | 3.27 | 0.799 | 1.1 | – | – | – | – | – | – | – | –
3 | Cc1ccc([P+](Cc2ccc(Oc3ccccc3)cc2)(c2ccc(C)cc2)c2ccc(C)cc2)cc1.[Br-] | 1140 | 0.01 | 17.6 | 0.8 | 0.015 | 0.013 | 131 | 0.263 | 0.002 | 0.7 | – | – | – | – | – | – | – | –
4 | O=C(c1ccc(C[P+](c2ccc(Cl)cc2)(c2ccc(Cl)cc2)c2ccc(Cl)cc2)cc1)c1ccc(C[P+](c2ccc(Cl)cc2)(c2ccc(Cl)cc2)c2ccc(Cl)cc2)cc1.[Br-].[Br-] | 67 | 0.95 | 63 | 1.5 | 0.94 | 1.37 | 18 | 7.2 | 0.41 | 1 | – | – | – | – | – | – | – | –
5 | Cc1ccc([P+](Cc2ccc(CCCc3ccc(C[P+](c4ccc(C)cc4)(c4ccc(C)cc4)c4ccc(C)cc4)cc3)cc2)(c2ccc(C)cc2)c2ccc(C)cc2)cc1.[Cl-].[Cl-] | – | – | – | 0.7 | – | – | – | – | – | 0.6 | 127 | 0.062 | 12.7 | 0.1 | 0.066 | 27.3 | 1.72 | 0.063
6 | C[P+](C)(Cc1ccc(CCc2ccc(C[P+](C)(C)c3ccccc3)cc2)cc1)c1ccccc1.[Br-].[Br-] | > 110 | 1.8 | > 300 | 1 | 2.59 | 2.62 | 40 | 48.6 | 1.2 | 0.5 | – | – | – | – | – | – | – | –
7 | Cc1ccc([P+](Cc2ccc(CCc3ccc(C[P+](c4ccc(C)cc4)(c4ccc(C)cc4)c4ccc(C)cc4)cc3)cc2)(c2ccc(C)cc2)c2ccc(C)cc2)cc1.[Cl-].[Cl-] | – | – | – | 0.5 | – | – | – | – | – | 0.8 | 404 | 0.045 | 23.3 | 0.058 | 0.03 | 33.8 | 1.69 | 0.05
8 | Cc1ccc([P+](Cc2ccc(Cc3ccc(C[P+](c4ccc(C)cc4)(c4ccc(C)cc4)c4ccc(C)cc4)cc3)cc2)(c2ccc(C)cc2)c2ccc(C)cc2)cc1.[Br-].[Br-] | 2900 | 0.074 | 233 | 1 | 0.08 | 0.08 | 24 | 2.33 | 0.099 | 0.9 | – | – | – | – | – | – | – | –
9 | COc1ccccc1[P+](Cc1ccc(C(=O)c2ccccc2)cc1)(c1ccccc1OC)c1ccccc1OC.[Br-] | 306 | 0.15 | 63.2 | 1.1 | 0.21 | 0.22 | 10 | 3.97 | 0.376 | 0.7 | – | – | – | – | – | – | – | –
10 | O=C(c1ccc(C[P+](c2ccccc2)(c2ccccc2)c2ccccn2)cc1)c1ccc(C[P+](c2ccccc2)(c2ccccc2)c2ccccn2)cc1.[Br-].[Br-] | > 400 | 1.33 | > 300 | 2 | 0.7 | 1.43 | 24 | 14.6 | 0.607 | 1.9 | – | – | – | – | – | – | – | –
11 | Cc1ccccc1[P+](Cc1ccc(C(=O)c2ccc(C[P+](c3ccccc3)(c3ccccc3)c3ccccc3C)cc2)cc1)(c1ccccc1)c1ccccc1.[Br-].[Br-] | 1100 | 0.22 | 214 | 1.2 | 0.2 | 0.24 | 88 | 14 | 0.16 | 1.1 | – | – | – | – | – | – | – | –
12 | Cc1ccc([P+](Cc2ccc(C(=O)c3ccc(C[P+](c4ccc(C)cc4)(c4ccc(C)cc4)c4ccc(C)cc4)cc3)cc2)(c2ccc(C)cc2)c2ccc(C)cc2)cc1.[Cl-].[Cl-] | – | – | – | 0.7 | – | – | – | – | – | 0.8 | 254 | 0.073 | 24 | 0.094 | 0.065 | 14.5 | 1.22 | 0.084
13 | Cc1ccc([P+](Cc2ccc(C(=O)c3ccc(C[P+](c4ccc(C)cc4)(c4ccc(C)cc4)c4ccc(C)cc4)cc3)cc2)(c2ccc(C)cc2)c2ccc(C)cc2)cc1.[Br-].[Br-] | – | 0.09 | – | 1.6 | 0.11 | – | – | – | – | 0.8 | 1266 | – | 141 | – | 0.018 | 49 | 10.8 | 0.22
14 | C[P+](Cc1ccc(C(=O)c2ccc(C[P+](C)(c3ccccc3)c3ccccc3)cc2)cc1)(c1ccccc1)c1ccccc1.[Br-].[Br-] | > 200 | 2.05 | > 300 | 1.4 | 1.53 | 2.08 | 177 | 116 | 0.656 | 1.3 | – | – | – | – | – | – | – | –
15 | [Br-].[Br-].c1ccc2c([P+](Cc3ccc(Cc4ccc(C[P+](c5cccc6ccccc56)(c5cccc6ccccc56)c5cccc6ccccc56)cc4)cc3)(c3cccc4ccccc34)c3cccc4ccccc34)cccc2c1 | 1210 | 0.14 | 163 | 1.3 | 0.14 | 0.17 | 12 | 3.43 | 0.299 | 1 | – | – | – | – | – | – | – | –
16 | CC(C)[P+](Cc1ccc(Oc2ccc(C[P+](c3ccccc3)(c3ccccc3)C(C)C)cc2)cc1)(c1ccccc1)c1ccccc1.[Br-].[Br-] | > 900 | 0.33 | > 300 | 1 | 0.33 | 0.33 | 8.6 | 5 | 0.585 | 1 | – | – | – | – | – | – | – | –
17 | CC[P+](Cc1ccc(C(=O)c2ccc(C[P+](CC)(c3ccccc3)c3ccccc3)cc2)cc1)(c1ccccc1)c1ccccc1.[Br-].[Br-] | > 300 | 1.76 | > 300 | 2.2 | 0.97 | 2.1 | > 204 | > 113 | 0.554 | 1.8 | – | – | – | – | – | – | – | –
18 | COc1ccccc1[P+](Cc1ccc(Oc2ccc(C[P+](c3ccccc3OC)(c3ccccc3OC)c3ccccc3OC)cc2)cc1)(c1ccccc1OC)c1ccccc1OC.[Br-].[Br-] | 2520 | 0.045 | 141 | 1 | 0.056 | 0.057 | 8 | 1.27 | 0.153 | 0.8 | – | – | – | – | – | – | – | –
19 | Cc1ccc(C[P+](c2ccccc2)(c2ccccc2)c2ccccc2)cc1.[Cl-] | > 12500 | 0.023 | > 300 | 1 | 0.023 | 0.024 | 48 | 10.4 | 0.216 | 1 | – | – | – | – | – | – | – | –
20 | Cc1cccc([P+](Cc2ccc(Oc3ccccc3)cc2)(c2cccc(C)c2)c2cccc(C)c2)c1.[Br-] | 876 | 0.017 | 24.5 | 0.8 | 0.028 | 0.021 | 62 | 0.87 | 0.014 | 0.6 | – | – | – | – | – | – | – | –
21 | Cc1ccc([P+](Cc2ccc(CCc3ccc(C[P+](c4ccc(C)cc4)(c4ccc(C)cc4)c4ccc(C)cc4)cc3)cc2)(c2ccc(C)cc2)c2ccc(C)cc2)cc1.[Br-].[Br-] | 213 | – | 32.4 | 1 | – | – | – | – | 0.084 | 1 | – | 0.15 | – | 0.15 | 0.15 | 7.8 | 0.656 | –
